Active and inactive are the calls of the source. The rule behind the calls is not given here.
Experiments:
MEF [1] = test: Induction of cell cycle arrest in MEF cells assessed as accumulation at G1 phase at 3 uM incubated for 1 to 3 days by propidium iodide staining based flow cytometric analysis (reference value: 21.4 +/- 1.7%); type: toxicity; settings: mouse, time 1-3 day
[2] = molecular target: Mitogen-activated protein kinase 9 (Homo sapiens) (UniProt P45984); test: (§1) Inhibition of recombinant human N-terminal His6-tagged JNK2alpha2 (1 to 424 residues) expressed in baculovirus infected Sf21 cells assessed as remaining activity at 10 uM using ATF2 as substrate incubated for 30 mins in presence of [gamma-33P]ATP by filter binding method relative to control
mTORC2 (Homo sapiens) [3] = molecular target: T1, mTORC2 (Homo sapiens) (UniProt P42345+Q6R327+Q9BVC4+Q9BPZ7); settings: HEK293, dose 30-1000 nM, time 30.0 min
[4] = molecular target: Mitogen-activated protein kinase 13 (Homo sapiens) (UniProt O15264); test: (§2) Inhibition of recombinant human GST-tagged P38delta (1 to 365 residues) expressed in Escherichia coli assessed as remaining activity at 10 uM using MBP as substrate incubated for 30 mins in presence of [gamma-33P]ATP by filter binding method relative to control
In short: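 Kinase panel run robotically at 21 °C for 30 min, linear in time and enzyme. […] Compound tested at 1 or 10 µM. Activity given as percentage of incubations without compound, mean of triplicates ± S.D.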

[5] = molecular target: CDK2/Cyclin A2 (Homo sapiens) (UniProt P24941+P20248); test: as §2, with “human N-terminal” for “human”, “CDK2 (2” for “P38delta (1”, “298 residues)/N-terminal GST-tagged Cyclin A2 (171 to 432” for “365”, “YSPTSPSYSPTSPSYSPTSPKKK” for “MBP”
In short: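 Incubations ran robotically for 30 min at room temperature (21 °C) under linear conditions. Results are percent activity remaining versus controls without compound, as the mean of triplicates ± S.D.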

mTORC2 (Homo sapiens) [6] = molecular target: T1, mTORC2 (Homo sapiens); settings: HEK293, dose 30-1000 nM, time 30.0 min; remark: listed apart in the source
[7] = molecular target: Serine/threonine-protein kinase Nek2 (Homo sapiens) (UniProt P51955); test: Inhibition of recombinant human N-terminal His6-tagged NEK2A (1 to 445 residues) expressed in baculovirus infected Sf21 cells assessed as remaining activity at 10 uM using RFRRSRRMI as substrate incubated for 30 mins in presence of [gamma-33P]ATP by filter binding method relative to control
[8] = molecular target: Mitogen-activated protein kinase 1 (Homo sapiens) (UniProt P28482); test: Inhibition of recombinant human N-terminal GST-tagged ERK2 (2 to 360 residues) expressed in Escherichia coli assessed as remaining activity at 1 uM using MBP as substrate incubated for 30 mins in presence of [gamma-33P]ATP by filter binding method relative to control
In short: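 Incubation was 30 min at room temperature (21 °C) under conditions linear with time and enzyme amount. Activity is reported as percent of control lacking compound, triplicate mean ± S.D.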

[9] = molecular target: Calcium/calmodulin-dependent protein kinase type 1 (Homo sapiens) (UniProt Q14012); test: Inhibition of recombinant human N-terminal GST-tagged CAMK1alpha (2 to 369 residues) expressed in Escherichia coli assessed as remaining activity at 10 uM using YLRRRLSDSNF as substrate incubated for 30 mins in presence of [gamma-33P]ATP by filter binding method relative to control
In short: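 Run robotically for 30 min at 21 °C under linear conditions. Compound at 1 or 10 µM. Percentage activity remaining versus control without compound, triplicate mean ± S.D.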

[10] = molecular target: Serine/threonine-protein kinase pim-2 (Homo sapiens) (UniProt Q9P1W9); test: Inhibition of recombinant human N-terminal GST-tagged PIM2 (2 to 334 residues) expressed in Escherichia coli assessed as remaining activity at 10 uM using RSRHSSYPAGT as substrate incubated for 30 mins in presence of [gamma-33P]ATP by filter binding method relative to control
In short: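 Radiometric kinase panel run robotically at room temperature (21 °C) for 30 min, linear in time and enzyme. […] Activity is expressed as percent of control without compound, from triplicate determinations ± S.D.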

[11] = molecular target: MAP/microtubule affinity-regulating kinase 3 (Homo sapiens) (UniProt P27448); test: Inhibition of recombinant human N-terminal His6-tagged MARK3 (2 to 729 residues) expressed in baculovirus infected Sf21 cells assessed as remaining activity at 10 uM using CHKtide as substrate incubated for 30 mins in presence of [gamma-33P]ATP by filter binding method relative to control
MEF [12] = test: Induction of cell cycle arrest in mLST8 knockout MEF cells assessed as accumulation at S phase at 3 uM incubated for 1 to 3 days by propidium iodide staining based flow cytometric analysis (reference value: 59.7 +/- 0.49%); type: toxicity; settings: mouse, time 1-3 day
[13] = molecular target: Serine/threonine-protein kinase PAK 5 (Homo sapiens) (UniProt Q9P286); test: Inhibition of recombinant human N-terminal GST-tagged PAK5 (2 to 719 residues) expressed in Escherichia coli assessed as remaining activity at 10 uM using RRRLSFAEPG as substrate incubated for 30 mins in presence of [gamma-33P]ATP by filter binding method relative to control
In short: (§3)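 Panel assays were run for 30 min at 21 °C, within the linear range for time and enzyme. […] Results are percent activity remaining relative to compound-free control, averaged from triplicate ± S.D.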

[14] = molecular target: Mitogen-activated protein kinase 11 (Homo sapiens) (UniProt Q15759); test: Inhibition of recombinant human N-terminal GST-tagged P38beta (1 to 364 residues) expressed in Escherichia coli assessed as remaining activity at 1 uM using MBP as substrate incubated for 30 mins in presence of [gamma-33P]ATP by filter binding method relative to control; in short: as §3
[15] = as §1, with “PKBbeta S474D mutant (120” for “JNK2alpha2 (1”, “481” for “424”, “crosstide peptide” for “ATF2”; settings: condition cancer, 0.5 h
In short: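 Assays ran 30 min at 21 °C, robotically and in the linear range. Remaining activity is given relative to incubations lacking compound, as the average of triplicate determinations ± S.D.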

mTORC1 (Homo sapiens) = mTORC1 (Homo sapiens) (UniProt P42345+Q8N122+Q9BVC4); settings: HEK293, dose 30-1000 nM, time 30.0 min
mTORC2 (Homo sapiens) [16] = molecular target: T1, mTORC2 (Homo sapiens); settings: HEK293, dose 100-1000 nM, time 20.0 min
mTORC2 (Homo sapiens) [17] = molecular target: T1, mTORC2 (Homo sapiens); settings: HEK293, dose 30-1000 nM, time 30.0 min; remark: listed apart in the source
[18] = molecular target: Tyrosine-protein kinase SYK (Homo sapiens) (UniProt P43405); test: Inhibition of recombinant human N-terminal His6-tagged SYK (1 to 635 residues) expressed in baculovirus infected Sf21 cells assessed as remaining activity at 10 uM using Poly (Glu,Tyr) as substrate incubated for 30 mins in presence of [gamma-33P]ATP by filter binding assay relative to control

Sequence of Mitogen-activated protein kinase 13 (Homo sapiens) (O15264 whole entry, the tested form may be a part): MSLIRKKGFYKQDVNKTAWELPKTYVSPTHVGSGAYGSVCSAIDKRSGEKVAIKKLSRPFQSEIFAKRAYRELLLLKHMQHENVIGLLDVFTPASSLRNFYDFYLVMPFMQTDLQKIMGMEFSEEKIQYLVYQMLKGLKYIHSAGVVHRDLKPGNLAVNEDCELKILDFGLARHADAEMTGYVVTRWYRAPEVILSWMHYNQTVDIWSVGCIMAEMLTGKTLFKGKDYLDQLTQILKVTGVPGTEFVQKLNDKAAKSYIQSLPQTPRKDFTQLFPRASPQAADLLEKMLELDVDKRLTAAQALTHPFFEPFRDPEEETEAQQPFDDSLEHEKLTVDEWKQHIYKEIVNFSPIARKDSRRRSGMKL
Sequence of Serine/threonine-protein kinase pim-2 (Homo sapiens) (Q9P1W9 whole entry, looked up, the tested form may be a part): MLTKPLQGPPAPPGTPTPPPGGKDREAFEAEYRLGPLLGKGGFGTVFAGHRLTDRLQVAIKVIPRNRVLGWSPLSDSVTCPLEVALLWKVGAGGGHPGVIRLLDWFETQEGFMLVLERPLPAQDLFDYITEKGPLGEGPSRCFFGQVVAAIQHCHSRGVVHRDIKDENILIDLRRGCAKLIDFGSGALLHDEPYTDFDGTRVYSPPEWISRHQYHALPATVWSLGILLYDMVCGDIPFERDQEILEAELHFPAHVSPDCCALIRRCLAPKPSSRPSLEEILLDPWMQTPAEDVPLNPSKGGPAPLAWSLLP
Sequence of MAP/microtubule affinity-regulating kinase 3 (Homo sapiens) (P27448 whole entry, looked up, the tested form may be a part): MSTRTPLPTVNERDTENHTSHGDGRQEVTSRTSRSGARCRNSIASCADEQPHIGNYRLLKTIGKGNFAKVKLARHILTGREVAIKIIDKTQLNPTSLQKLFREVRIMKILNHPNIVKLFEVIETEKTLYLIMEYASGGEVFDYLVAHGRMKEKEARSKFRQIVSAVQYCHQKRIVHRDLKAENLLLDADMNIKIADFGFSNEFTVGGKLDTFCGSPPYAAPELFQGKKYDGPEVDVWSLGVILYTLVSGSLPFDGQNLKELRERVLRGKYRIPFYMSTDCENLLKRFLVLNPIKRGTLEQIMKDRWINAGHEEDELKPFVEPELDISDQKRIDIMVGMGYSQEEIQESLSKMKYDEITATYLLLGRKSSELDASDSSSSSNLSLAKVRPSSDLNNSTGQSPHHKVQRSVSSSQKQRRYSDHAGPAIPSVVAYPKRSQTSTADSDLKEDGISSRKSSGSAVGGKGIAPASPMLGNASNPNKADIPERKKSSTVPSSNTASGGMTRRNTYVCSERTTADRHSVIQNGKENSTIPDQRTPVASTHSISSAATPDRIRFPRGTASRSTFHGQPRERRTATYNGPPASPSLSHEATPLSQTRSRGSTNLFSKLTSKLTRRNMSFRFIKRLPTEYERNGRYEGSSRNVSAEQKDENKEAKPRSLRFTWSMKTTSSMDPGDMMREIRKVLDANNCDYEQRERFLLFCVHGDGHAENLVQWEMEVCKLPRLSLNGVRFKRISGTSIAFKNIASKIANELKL
Sequence of Mitogen-activated protein kinase 1 (Homo sapiens) (P28482 whole entry, the tested form may be a part): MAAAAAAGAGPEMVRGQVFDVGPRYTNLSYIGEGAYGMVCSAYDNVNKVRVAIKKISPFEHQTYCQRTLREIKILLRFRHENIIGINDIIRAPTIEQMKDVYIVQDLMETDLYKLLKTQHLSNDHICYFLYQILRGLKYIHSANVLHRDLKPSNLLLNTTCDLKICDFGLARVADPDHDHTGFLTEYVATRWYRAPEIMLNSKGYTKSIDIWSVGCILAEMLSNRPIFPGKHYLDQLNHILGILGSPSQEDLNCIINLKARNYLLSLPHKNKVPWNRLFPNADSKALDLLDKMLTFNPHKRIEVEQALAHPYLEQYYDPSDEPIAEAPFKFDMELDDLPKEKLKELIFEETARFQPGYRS
Sequence of Serine/threonine-protein kinase Nek2 (Homo sapiens) (P51955 whole entry, the tested form may be a part): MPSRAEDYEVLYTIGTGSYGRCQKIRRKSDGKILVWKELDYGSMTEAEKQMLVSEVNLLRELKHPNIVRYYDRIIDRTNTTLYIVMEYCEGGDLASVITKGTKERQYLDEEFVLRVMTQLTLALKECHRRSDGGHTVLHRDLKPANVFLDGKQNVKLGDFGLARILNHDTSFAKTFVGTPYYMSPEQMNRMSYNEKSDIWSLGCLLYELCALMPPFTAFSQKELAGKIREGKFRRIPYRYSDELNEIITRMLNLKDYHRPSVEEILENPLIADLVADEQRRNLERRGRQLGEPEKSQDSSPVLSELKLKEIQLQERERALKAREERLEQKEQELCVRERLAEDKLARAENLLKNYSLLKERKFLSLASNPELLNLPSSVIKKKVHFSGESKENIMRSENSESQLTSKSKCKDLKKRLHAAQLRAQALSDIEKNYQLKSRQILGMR
Sequence of Serine/threonine-protein kinase PAK 5 (Homo sapiens) (Q9P286 whole entry, looked up, the tested form may be a part): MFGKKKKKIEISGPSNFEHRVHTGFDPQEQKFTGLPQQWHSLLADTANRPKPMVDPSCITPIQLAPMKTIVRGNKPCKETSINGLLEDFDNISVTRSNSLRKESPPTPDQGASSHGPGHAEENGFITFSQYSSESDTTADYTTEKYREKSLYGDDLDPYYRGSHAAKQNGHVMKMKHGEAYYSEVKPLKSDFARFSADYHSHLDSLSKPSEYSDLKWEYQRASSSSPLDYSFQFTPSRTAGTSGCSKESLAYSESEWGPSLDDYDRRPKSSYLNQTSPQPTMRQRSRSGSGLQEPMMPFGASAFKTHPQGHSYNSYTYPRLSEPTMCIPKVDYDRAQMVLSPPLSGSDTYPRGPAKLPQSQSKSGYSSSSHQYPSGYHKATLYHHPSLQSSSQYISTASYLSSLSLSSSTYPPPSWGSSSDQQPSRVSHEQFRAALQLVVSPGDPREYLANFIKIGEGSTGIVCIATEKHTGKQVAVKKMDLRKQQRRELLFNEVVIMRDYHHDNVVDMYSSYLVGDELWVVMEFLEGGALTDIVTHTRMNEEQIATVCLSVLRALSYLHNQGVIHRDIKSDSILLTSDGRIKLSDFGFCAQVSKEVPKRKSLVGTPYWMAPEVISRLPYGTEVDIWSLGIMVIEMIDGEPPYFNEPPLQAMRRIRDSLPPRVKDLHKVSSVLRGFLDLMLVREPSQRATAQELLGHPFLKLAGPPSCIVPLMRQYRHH
Sequence of Mitogen-activated protein kinase 11 (Homo sapiens) (Q15759 whole entry, the tested form may be a part): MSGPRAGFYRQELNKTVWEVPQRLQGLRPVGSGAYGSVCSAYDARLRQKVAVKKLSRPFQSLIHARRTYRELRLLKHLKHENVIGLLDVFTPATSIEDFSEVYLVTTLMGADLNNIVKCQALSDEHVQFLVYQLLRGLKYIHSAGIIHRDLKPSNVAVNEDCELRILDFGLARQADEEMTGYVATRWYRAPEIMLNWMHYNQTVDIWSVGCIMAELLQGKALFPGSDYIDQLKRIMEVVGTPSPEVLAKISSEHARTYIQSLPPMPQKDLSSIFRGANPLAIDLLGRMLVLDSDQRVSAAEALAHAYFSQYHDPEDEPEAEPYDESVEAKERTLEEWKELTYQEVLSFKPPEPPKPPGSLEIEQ
Sequence of Mitogen-activated protein kinase 9 (Homo sapiens) (P45984 whole entry, looked up, the tested form may be a part): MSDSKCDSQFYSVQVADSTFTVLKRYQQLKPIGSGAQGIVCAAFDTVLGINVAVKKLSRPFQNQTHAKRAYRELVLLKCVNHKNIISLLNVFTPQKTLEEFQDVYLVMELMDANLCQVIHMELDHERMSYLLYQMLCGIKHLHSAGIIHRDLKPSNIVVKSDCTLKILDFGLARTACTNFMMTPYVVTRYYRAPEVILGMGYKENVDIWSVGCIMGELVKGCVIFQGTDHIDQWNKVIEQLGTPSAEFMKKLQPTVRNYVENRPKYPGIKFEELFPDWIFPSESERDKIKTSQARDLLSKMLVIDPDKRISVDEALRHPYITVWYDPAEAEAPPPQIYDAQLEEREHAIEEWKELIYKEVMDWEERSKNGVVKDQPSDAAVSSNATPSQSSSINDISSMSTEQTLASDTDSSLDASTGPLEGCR
Sequence of Calcium/calmodulin-dependent protein kinase type 1 (Homo sapiens) (Q14012 whole entry, looked up, the tested form may be a part): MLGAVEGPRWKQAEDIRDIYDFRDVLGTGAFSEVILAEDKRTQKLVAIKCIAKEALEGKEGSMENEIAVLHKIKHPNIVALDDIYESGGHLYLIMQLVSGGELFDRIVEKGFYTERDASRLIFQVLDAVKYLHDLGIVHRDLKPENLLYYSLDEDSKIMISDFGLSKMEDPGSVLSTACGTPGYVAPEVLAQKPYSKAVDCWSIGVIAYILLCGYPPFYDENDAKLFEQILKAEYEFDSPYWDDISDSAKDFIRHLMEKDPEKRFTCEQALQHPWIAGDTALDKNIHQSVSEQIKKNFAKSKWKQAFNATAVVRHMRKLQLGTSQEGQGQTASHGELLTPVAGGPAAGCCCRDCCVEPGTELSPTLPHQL

With COc1ccc(-c2ccc3c(N4CCOCC4)nc(N4C[C@@H](C)O[C@@H](C)C4)nc3n2)cc1CO [Ku-0063794] the Activity (MEF [1]) was 42.4%, the Activity [2] was 103% and the inhibition (mTORC2 (Homo sapiens) [3]) was “Dose-Dependent Effect”. The Activity [4] was 87%, the Activity [5] was 90% and the inhibition (mTORC2 (Homo sapiens) [6]) was “Dose-Dependent Effect”. The Activity [7] was 86%, the Activity [8] was 102% and the Activity [9] was 101%. The Activity [10] was 78%, the Activity [11] was 93% and the Activity (MEF [12]) was 36.5%. It also gave an Activity [13] of 81%, an Activity [14] of 106% and an Activity [15] of 107%. For the same compound, the inhibition (mTORC1 (Homo sapiens)) was “Active”, the inhibition (mTORC2 (Homo sapiens) [16]) was “Active” and the inhibition (mTORC2 (Homo sapiens) [17]) was “Dose-Dependent Effect”. The Activity [18] was 83%.

From ChEMBL document CHEMBL5678799 (Biochem J, 2009)
